Legend:
[1] = Binding affinity for nAChR with [3H]nicotine in rat brain; format: tissue-based
Procedure, shortened: (§1)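 Competition with 5 nM [3H](-)-nicotine against varied inhibitor concentrations, using 400 µg protein from rat brain membranes or 100 µg protein from recombinant rat α4β2 membranes. Incubation 30 min at 22 °C in Tris-HCl pH 7.4 buffer with NaCl, KCl, CaCl2, MgSO4, EDTA. Stopped by filtration through polyethylenimine-soaked GF/B filters. Nonspecific binding with 5 µM (-)-nicotine.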

[2] = molecular target: Nicotinic acetylcholine receptor; experiment: Binding affinity for nAChR with [3H]imidacloprid in Drosophila; format: protein-complex assay, Drosophila melanogaster
[3] = molecular target: Nicotinic acetylcholine receptor; experiment: Binding affinity for nAChR with [3H]imidacloprid in Myzus persicae; format: protein-complex assay
[4] = molecular target: Neuronal acetylcholine receptor subunit alpha-4 (Rattus norvegicus, UniProt P09483+P12390); experiment: Binding affinity for nAChR with [3H]-nicotine in rat alpha4 beta2 membranes; format: cell membranes; procedure, shortened: as §1
Chain of Neuronal acetylcholine receptor subunit alpha-4 (P09483 whole entry, one chain of several): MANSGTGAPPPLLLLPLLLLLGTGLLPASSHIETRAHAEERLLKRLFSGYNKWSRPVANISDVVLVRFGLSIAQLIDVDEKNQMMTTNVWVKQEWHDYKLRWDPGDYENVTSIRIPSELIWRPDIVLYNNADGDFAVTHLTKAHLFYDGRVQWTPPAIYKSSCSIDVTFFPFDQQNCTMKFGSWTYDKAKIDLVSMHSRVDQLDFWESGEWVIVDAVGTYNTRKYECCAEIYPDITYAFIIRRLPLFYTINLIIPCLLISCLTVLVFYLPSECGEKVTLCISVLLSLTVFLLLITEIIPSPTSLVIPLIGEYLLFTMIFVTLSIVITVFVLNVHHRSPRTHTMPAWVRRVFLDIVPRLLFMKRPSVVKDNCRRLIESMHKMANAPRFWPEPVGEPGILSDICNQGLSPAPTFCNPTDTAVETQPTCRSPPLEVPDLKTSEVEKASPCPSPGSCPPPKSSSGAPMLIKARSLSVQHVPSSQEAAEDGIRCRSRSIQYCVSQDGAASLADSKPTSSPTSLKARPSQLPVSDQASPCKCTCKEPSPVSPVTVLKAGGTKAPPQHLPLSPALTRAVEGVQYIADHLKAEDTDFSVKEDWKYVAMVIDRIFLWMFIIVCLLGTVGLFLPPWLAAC

## C/N=C(\NCc1ccc(Cl)nc1)N[N+](=O)[O-]
[1]
  Ki: 3500 nM
[2]
  Ki: 10 nM
[3]
  Ki: 12 nM

## C/N=C(\NCc1cnc(Cl)c(N=[N+]=[N-])c1)N[N+](=O)[O-]
[1]
  Ki: 44 nM
[2]
  Ki: 13 nM
[3]
  Ki: 4.5 nM

## [N-]=[N+]=Nc1cc(CN2CCNC2=N[N+](=O)[O-])cnc1Cl [5-AZIDOIMIDACLOPRID]
[1]
  Ki: 44 nM
[4]
  Ki: 4.4 nM
[2]
  Ki: 15 nM
[3]
  Ki: 1 nM

## O=[N+]([O-])NC1=NCCN1Cc1ccc(Cl)nc1 [IMIDACLOPRID]
[1]
  Ki: 290 nM
[4]
  Ki: 50 nM
[2]
  Ki: 2.1 nM
[3]
  Ki: 1.9 nM

Reference: ChEMBL document CHEMBL1133567, “5-Azidoimidacloprid and an acyclic analogue as candidate photoaffinity probes for mammalian and insect nicotinic acetylcholine receptors” (J Med Chem, 2000)
